ChEMBL document CHEMBL1149043, “Antiplatelet constituents of formosan Rubia akane” (1994)

Tests used:
Platelet [1] = assay: Inhibition of arachidonic acid-induced platelet aggregation in rabbit platelet assessed as aggregation at 300 uM treated 3 mins before arachidonic acid challenge by turbidimetric method; type: functional, Oryctolagus cuniculus; parameters: scale not given: the % may be the effect or the level left
In short: (§1)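 Washed rabbit platelets (EDTA PRP, 4.5×10^8/ml, Tyrode's with 0.35% BSA) were preincubated 3 min at 37° with agent at 300 μM or 0.5% DMSO control. Percent aggregation was read turbidimetrically and reported as mean±SEM (n) with significance versus control.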

Platelet [2] = assay: Inhibition of collagen-induced platelet aggregation in rabbit platelet assessed as aggregation at 300 uM treated 3 mins before collagen challenge by turbidimetric method; type: functional, Oryctolagus cuniculus; in short: as §1
Platelet [3] = assay: Inhibition of platelet activating factor-induced platelet aggregation in rabbit platelet assessed as aggregation at 300 uM treated 3 mins before platelet activating factor challenge by turbidimetric method; type: functional, Oryctolagus cuniculus; in short: as §1
Platelet [4] = assay: Inhibition of thrombin-induced platelet aggregation in rabbit platelet assessed as aggregation at 300 uM treated 3 mins before thrombin challenge by turbidimetric method; type: functional, Oryctolagus cuniculus; in short: as §1
Platelet [5] = assay: Antiplatelet activity against rabbit platelet assessed as inhibition of collagen-induced platelet aggregation treated 3 mins before collagen challenge by turbidimetric method; type: functional, cell-based; conditions: Oryctolagus cuniculus
Platelet [6] = assay: Inhibition of platelet activating factor-induced platelet aggregation in rabbit platelet assessed as aggregation at 50 uM treated 3 mins before platelet activating factor challenge by turbidimetric method; type: functional, Oryctolagus cuniculus; parameters: scale not given: the % may be the effect or the level left
In short: (§2)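 Rabbit platelets, washed from EDTA PRP and suspended at 4.5×10^8/ml in Tyrode's/0.35% BSA, were preincubated 3 min at 37° with agent at 50 μM, with 0.5% DMSO as control. Turbidimetric percent aggregation is given as mean±SEM (n).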

Platelet [7] = assay: Inhibition of arachidonic acid-induced platelet aggregation in rabbit platelet assessed as aggregation at 50 uM treated 3 mins before arachidonic acid challenge by turbidimetric method; type: functional, Oryctolagus cuniculus; parameters: scale not given: the % may be the effect or the level left; in short: as §2
Platelet [8] = assay: Inhibition of thrombin-induced platelet aggregation in rabbit platelet assessed as aggregation at 50 uM treated 3 mins before thrombin challenge by turbidimetric method; type: functional, Oryctolagus cuniculus; parameters: scale not given: the % may be the effect or the level left; in short: as §2
Platelet [9] = assay: Inhibition of collagen-induced platelet aggregation in rabbit platelet assessed as aggregation at 50 uM treated 3 mins before collagen challenge by turbidimetric method; type: functional, Oryctolagus cuniculus; parameters: scale not given: the % may be the effect or the level left; in short: as §2
Platelet [10] = assay: Antiplatelet activity against rabbit platelet assessed as inhibition of arachidonic acid-induced platelet aggregation treated 3 mins before arachidonic acid challenge by turbidimetric method; type: functional, cell-based; conditions: Oryctolagus cuniculus

Structure (SMILES) | Activity (Platelet [1]) | Platelet aggregation (Platelet [2]) | Platelet aggregation (Platelet [3]) | Percent platelet aggregation (Platelet [4]) | Activity (Platelet [5]) | Activity (Platelet [6]) | Activity (Platelet [7]) | Activity (Platelet [8]) | Activity (Platelet [9]) | Activity (Platelet [10])
COC(=O)c1c(CC=C(C)C)c(O[C@@H]2O[C@H](CO)[C@@H](O)[C@H](O)[C@H]2O)c2ccccc2c1O[C@@H]1O[C@H](CO)[C@@H](O)[C@H](O)[C@H]1O | 86.9% | 81.2% | 90.3% | 91.3% | – | – | – | – | – | –
Cc1c(O[C@@H]2O[C@H](CO)[C@@H](O)[C@H](O)[C@H]2O[C@@H]2O[C@H](C)[C@@H](O)[C@H](O)[C@@H]2O)cc2c(c1O)C(=O)c1ccc(O)cc1C2=O | 83.4% | 84% | 89.4% | 87% | – | – | – | – | – | –
O=C1c2ccccc2C(=O)c2c(O)cc(O)cc21 [XANTHOPURPURIN] | 85% | 3.8% | 82.6% | 86.9% | – | – | – | – | – | –
Cc1c(O)cc2c(c1O)C(=O)c1ccc(O)cc1C2=O | 83% | 8.2% | 77.8% | 85.5% | Dose-dependent effect | – | – | – | – | –
CC(=O)Oc1ccccc1C(=O)O [ASPIRIN] | – | – | – | – | – | 90.5% | 0% | 91.9% | 85.4% | –
O=C1c2ccccc2C(=O)c2c1cc(O[C@@H]1O[C@H](CO[C@@H]3OC[C@@H](O)[C@H](O)[C@H]3O)[C@@H](O)[C@H](O)[C@H]1O)c(CO)c2O [LUCIDIN PRIMEVOROSIDE] | 88.5% | 83.5% | 89.1% | 92.2% | – | – | – | – | – | –
Cc1ccc2c(c1O)C(=O)c1ccccc1C2=O | 81.6% | 85.7% | 82.3% | 88.7% | – | – | – | – | – | –
CC(=O)O[C@H]1[C@H](O)[C@@H](CO)O[C@@H](Oc2cc3c(c(O)c2C)C(=O)c2ccc(O)cc2C3=O)[C@@H]1O[C@@H]1O[C@H](C)[C@@H](O)[C@H](O)[C@@H]1O | 90.6% | 82.4% | 81.5% | 82.4% | – | – | – | – | – | –
COC(=O)c1c2c(c3ccccc3c1O)OC(C)(C)C=C2 [MOLLUGIN] | 0% | 34.1% | 62.5% | 90.9% | – | – | – | – | – | Dose-dependent effect
O=C1c2ccccc2C(=O)c2c(O)cc(O[C@@H]3O[C@H](CO)[C@@H](O)[C@H](O)[C@H]3O)cc21 | 71.9% | 0% | 65.5% | 85.2% | Dose-dependent effect | – | – | – | – | –
